Laboratory results: ChEMBL document CHEMBL2093137, “WHO-TDR NTD Screening”
Converted amounts (≈) assume the structure as drawn.

Assays:
[1] = tested on: Trypanosoma brucei brucei; test: WHO-TDR: Human African Trypanosomiasis (HAT); assay type: functional, organism-based; conditions: Squib-427
How it was run: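 In this whole-organism screen, the target was the bloodstream form of Trypanosoma brucei, strain Squib 427. A diverse set of 10,000 compounds from Life Chemicals, previously filtered for drug-likeness and reactive groups, was assayed by standard published procedures using reference drugs as positive controls. Each value is an IC50 for antiparasitic potency.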

Trypanosoma cruzi = test: WHO-TDR: Chagas disease; assay type: functional, organism-based, Homo sapiens; conditions: MRC5
How it was run: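 Whole-organism screen of a 10,000-compound diverse library from Life Chemicals, filtered for drug-likeness and reactive groups, against intracellular amastigotes of Trypanosoma cruzi Tulahuen CL2 beta-galactosidase strain grown in MRC-5SV2 human lung fibroblast host cells. The assay followed previously published standard procedures, with a reference drug as positive control. Antiparasitic potency is reported as IC50.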

Leishmania infantum = test: WHO-TDR: Leishmaniasis; assay type: functional, organism-based, Mus musculus; conditions: Macrophage
How it was run: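 Intracellular amastigotes of Leishmania infantum MHOM/MA(BE)/67, hosted in murine peritoneal macrophages, were exposed to compounds from a 10,000-member diverse library supplied by Life Chemicals. The library had been filtered for drug-likeness and reactive groups. The reported IC50 expresses antiparasitic potency.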

[2] = WHO-TDR: Cytotoxicity; assay type: toxicity, cell-based; conditions: human, MRC5 cells
Plasmodium falciparum K1 = test: WHO-TDR: Malaria; assay type: functional, organism-based, Homo sapiens; conditions: Erythrocyte
How it was run: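 Previously published standard procedures, including a reference drug as positive control, were used to screen whole Plasmodium falciparum K1 parasites inside human red blood cells. IC50 is the measure of antiplasmodial potency. The compounds were a 10,000-member diverse Life Chemicals library.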

Schistosoma mansoni = test: WHO-TDR: Schistosomiasis; assay type: functional; set-up: concentration or dose not given beside the values
How it was run: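 Activity appears as percent inhibition and as IC50. The underlying screen tested a diverse library of 10,000 compounds, supplied by Life Chemicals, on whole larval and/or adult worms of the Puerto Rican strain of Schistosoma mansoni.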

Onchocerca ochengi = test: WHO-TDR: Onchocerciasis; assay type: functional; set-up: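 at 12.5 µM on microfilariae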
How it was run: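 Following previously published standard procedures, with reference drugs as positive controls, a diverse Life Chemicals library was tested on whole Onchocerca ochengi or Onchocerca lienalis microfilariae. The library held 10,000 compounds filtered for drug-likeness and reactive groups. Activity is recorded both as percent inhibition and as IC50.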

Brugia malayi = test: WHO-TDR: Lymphatic Filariasis; assay type: functional; set-up: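 tested at 10 µM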
How it was run: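 Following previously published standard procedures, compounds were tested on whole Brugia malayi microfilariae, with reference drugs as positive controls. They came from a diverse Life Chemicals collection of 10,000 compounds filtered for drug-likeness and reactive groups. Results appear as percent inhibition and as IC50.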

| IC50 [1] [µg/mL] | IC50 (Leishmania infantum) [µg/mL] | IC50 (Plasmodium falciparum K1) [µg/mL] | Structure (SMILES) | IC50 (Trypanosoma cruzi) [µg/mL] | IC50 [2] [µg/mL] | % Inhibition (Schistosoma mansoni) [%] | % Inhibition (Onchocerca ochengi) [%] | % Inhibition (Brugia malayi) [%] |
| --- | --- | --- | --- | --- | --- | --- | --- | --- |
| 4.02 (≈ 9.49 µM) | > 12.7 | > 12.7 | O=C(COc1ccccc1)NCC(c1ccco1)N1CCN(c2ccc(F)cc2)CC1 (stereo not drawn) | 4.08 (≈ 9.63 µM) | > 12.7 | 0 | 100 | – |
| > 12.3 | > 12.3 | > 12.3 | CCOc1ccc2nc(NC(=O)CS(=O)(=O)c3ccc(Cl)cc3)sc2c1 | > 12.3 | > 12.3 | 0 | 100 | – |
| 4.11 (≈ 9.71 µM) | > 12.7 | > 12.7 | O=C(NCC(c1ccco1)N1CCN(c2ccc(F)cc2)CC1)OCc1ccccc1 (stereo not drawn) | 3.86 (≈ 9.13 µM) | > 12.7 | 0 | 100 | – |
| > 10.9 | > 10.2 | > 10.2 | O=C(Nc1nnc(C2COc3ccccc3O2)o1)c1ccc(F)cc1 (stereo not drawn) | 0.289 (≈ 0.847 µM) | > 10.2 | 0 | – | 25 |
| > 12.9 | > 12.9 | 4.14 (≈ 9.62 µM) | CCOc1ccc2nc(N(Cc3cccnc3)C(=O)c3ccc(Cl)s3)sc2c1 | 0.397 (≈ 0.922 µM) | > 12.9 | 0 | 0 | – |
| 4.27 (≈ 9.49 µM) | 4.37 (≈ 9.71 µM) | > 13.5 | O=C(Nc1nnc(-c2ccc3c(c2)OCCO3)o1)c1cc(-c2ccccc2)nc2ccccc12 | 0.434 (≈ 0.963 µM) | 4.33 (≈ 9.6 µM) | 0 | – | 70 |
| 3.29 (≈ 9.63 µM) | 3.28 (≈ 9.6 µM) | > 10.2 | CCCCCOc1cccc(C(=O)Nc2nnc(-c3ccco3)o2)c1 | 0.368 (≈ 1.08 µM) | 5.71 (≈ 16.7 µM) | 0 | – | 25 |
| > 8.53 | > 8.53 | > 8.53 | CCSc1nnc2ccc(-c3ccc(CC)cc3)nn12 | > 8.53 | > 8.53 | 0 | 100 | – |
| 0.481 (≈ 1.11 µM) | > 13 | 5.18 (≈ 11.9 µM) | O=C(Nc1cccc(-c2ccc3nnc(-c4cccs4)n3n2)c1)c1c(F)cccc1F | > 13 | > 13 | 0 | 50 | – |
| > 13.3 | > 13.3 | 0.482 (≈ 1.09 µM) | O=C(Nc1cccc(-c2ccc3nnc(-c4ccncc4)n3n2)c1)c1ccc2ccccc2n1 | 7.48 (≈ 16.9 µM) | > 13.3 | 0 | 0 | – |
| 3.81 (≈ 9.24 µM) | > 12.4 | 2.67 (≈ 6.46 µM) | O=C(Cc1cccs1)Nc1cccc(-c2ccc3nnc(-c4cccnc4)n3n2)c1 | > 12.4 | 4.45 (≈ 10.8 µM) | 0 | 100 | – |
| > 11.5 | > 11.5 | 1.82 (≈ 4.75 µM) | O=C(Nc1cccc(-c2ccc3nnc(-c4cccnc4)n3n2)c1)c1ccco1 | > 11.5 | > 11.5 | 0 | 100 | – |
| 4.63 (≈ 11 µM) | 4.07 (≈ 9.71 µM) | > 12.6 | Cc1nnc2ccc(-c3ccc(NS(=O)(=O)c4ccc5c(c4)CCCC5)cc3)nn12 | 4.92 (≈ 11.7 µM) | > 12.6 | 0 | 100 | – |
| > 13.4 | > 13.4 | 5.88 (≈ 13.2 µM) | O=S(=O)(Nc1ccc(-c2ccc3nnc(-c4ccccn4)n3n2)cc1)c1ccccc1F | > 13.4 | > 13.4 | 0 | 100 | – |
| 3.87 (≈ 9.6 µM) | > 12.1 | 3.83 (≈ 9.49 µM) | COc1ccc(C)c2sc(N(Cc3cccnc3)C(=O)Cc3ccccc3)nc12 | 0.992 (≈ 2.46 µM) | > 12.1 | 0 | 0 | – |
| 5.26 (≈ 12.4 µM) | > 12.7 | 6.29 (≈ 14.8 µM) | CC(=O)c1ccc(C(=O)N(Cc2cccnc2)c2nc3c(F)cc(F)cc3s2)cc1 | 1.31 (≈ 3.09 µM) | > 12.7 | 0 | 100 | – |
| 7.21 (≈ 19.2 µM) | 4.75 (≈ 12.6 µM) | > 11.3 | COc1cccc(C(=O)Nc2ccc(C)cc2C(=O)c2ccccc2)c1OC | 3.69 (≈ 9.83 µM) | > 11.3 | 0 | 100 | – |
| 0.988 (≈ 2.18 µM) | 5.72 (≈ 12.7 µM) | > 13.6 | C=CCN(CC=C)S(=O)(=O)c1ccc(C(=O)Nc2nnc(-c3ccc(C)cc3C)o2)cc1 | 0.583 (≈ 1.29 µM) | 4.48 (≈ 9.9 µM) | 0 | 0 | – |
| > 9.71 | > 9.71 | > 9.71 | Cc1ccc(S(=O)(=O)CC(=O)Nc2cccc(Cl)c2)cc1 | > 9.71 | > 9.71 | 0 | 100 | – |
| > 12.3 | > 12.3 | > 12.3 | O=C(CS(=O)(=O)c1ccc(Cl)cc1)Nc1nc(-c2ccc(F)cc2)cs1 | > 12.3 | > 12.3 | 0 | 100 | – |
| > 13.2 | 4.28 (≈ 9.71 µM) | > 13.2 | O=C(CCS(=O)(=O)c1ccc(Cl)cc1)Nc1cccc(-c2nc3ccccc3o2)c1 | > 13.2 | > 13.2 | 0 | 100 | – |
| > 11.2 | > 11.2 | > 11.2 | Cc1ccc(SCC(=O)Nc2ccccc2-c2nc3ccccc3[nH]2)cc1 | > 11.2 | > 11.2 | 0 | 100 | – |
| > 10.7 | > 10.7 | > 10.7 | Cc1ccc(SCCC(=O)Nc2nc(-c3ccccn3)cs2)cc1 | 0.368 (≈ 1.03 µM) | 8.21 (≈ 23.1 µM) | 25 | 75 | – |
| > 10.2 | > 10.2 | > 10.2 | Cc1ccc(SCCC(=O)Nc2cc(Cl)cc(Cl)c2)cc1 | > 10.2 | > 10.2 | 0 | 100 | – |
| > 10.3 | > 10.3 | > 10.3 | CCOC(=O)c1ccc(NC(=O)CCSc2ccc(C)cc2)cc1 | > 10.3 | > 10.3 | 0 | 100 | – |
| 3.93 (≈ 9.71 µM) | > 12.1 | 0.41 (≈ 1.01 µM) | COc1ccc(-c2nc(NC(=O)CSc3ccc(Cl)cc3)sc2C)cc1 | 1.52 (≈ 3.76 µM) | > 12.1 | 0 | 100 | – |
| 5.06 (≈ 14.8 µM) | > 10.2 | > 10.2 | CNC(=O)c1ccsc1NC(=O)CSc1ccc(Cl)cc1 | 4.93 (≈ 14.5 µM) | > 10.2 | 0 | 100 | – |
| 4.31 (≈ 10.1 µM) | > 12.8 | > 12.8 | NS(=O)(=O)c1ccc2nc(NC(=O)CCSc3ccc(Cl)cc3)sc2c1 | > 12.8 | > 12.8 | 0 | 100 | – |

| Structure (SMILES) | IC50 [1] [µg/mL] | IC50 (Leishmania infantum) [µg/mL] | IC50 (Plasmodium falciparum K1) [µg/mL] | IC50 (Trypanosoma cruzi) [µg/mL] | IC50 [2] [µg/mL] | % Inhibition (Schistosoma mansoni) [%] | % Inhibition (Onchocerca ochengi) [%] | % Inhibition (Brugia malayi) [%] |
| --- | --- | --- | --- | --- | --- | --- | --- | --- |
| O=C(Nc1nnc(-c2ccco2)o1)c1cc(-c2ccccc2)nc2ccccc12 | 3.23 (≈ 8.45 µM) | 3.71 (≈ 9.71 µM) | 9.02 (≈ 23.6 µM) | 0.305 (≈ 0.798 µM) | 2.04 (≈ 5.33 µM) | 0 | – | 0 |
